From ChEMBL document CHEMBL2203076, “Kandenols A-E, eudesmenes from an endophytic Streptomyces sp. of the mangrove tree Kandelia candel” (2012)
In brackets after ≈: the same amount, converted by molar mass.

Columns and labels:
Type in all cases: functional
[1] = test system: Enterococcus faecalis; assay: Antimicrobial activity against vancomycin-resistant Enterococcus faecalis 1528 R10 by broth microdilution method
How it was run: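 MIC read-out by standard broth microdilution against E. faecalis 1528 R10, run in the same panel as Bacillus subtilis ATCC 6633 and Mycobacterium vaccae IMET 10670.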

[2] = test system: Mycolicibacterium vaccae; assay: Antimicrobial activity against Mycobacterium vaccae ATCC IMET 10670 by broth microdilution method
[3] = test system: Bacillus subtilis; assay: Antimicrobial activity against Bacillus subtilis ATCC 6633 by broth microdilution method

For O=C(O)c1cn(C2CC2)c2cc(N3CCNCC3)c(F)cc2c1=O [CIPROFLOXACIN], which MIC [1] is on record?
Its MIC is 0.78 µg/mL (≈ 2.35 µM).

What about the MIC [2] of the same compound?
The MIC was 0.1 µg/mL (≈ 0.302 µM).

And the MIC [3]?
Its MIC is less than 0.05 µg/mL.

Which MIC [1] does the source give for CC1=CC(=O)C[C@]2(C)CC[C@H](C(C)(C)O)C[C@@]12OO [KANDENOL D] here?
The MIC was greater than 100 µg/mL.

What about the MIC [2] of the same compound?
The MIC was 25 µg/mL (≈ 93.2 µM).

What about the MIC [3] of the same compound?
Its MIC is 50 µg/mL (≈ 186 µM).

Which MIC [1] does the source give for CC1=CC(=O)C[C@]2(C)C[C@@H](O)[C@H](C(C)(C)O)C[C@@H]12 (relative stereo) [KANDENOL A] here?
The MIC was greater than 100 µg/mL.

What about the MIC [2] of the same compound?
The MIC was 12.5 µg/mL (≈ 49.5 µM).

And the MIC [3]?
Its MIC is 50 µg/mL (≈ 198 µM).

Which results are given for CC1=CC(=O)C[C@]2(C)C[C@@H](O)[C@@H]3C[C@@]12OC3(C)C [KANDENOL E]?
MIC [1]: > 100 µg/mL; MIC [2]: 12.5 µg/mL (≈ 49.9 µM); MIC [3]: 50 µg/mL (≈ 200 µM)

For CC1=CC(=O)C[C@]2(C)C[C@@H](O)[C@H](C(C)(C)O)C[C@@]12O (relative stereo) [KANDENOL B], which MIC [1] is on record?
Its MIC is greater than 100 µg/mL.

What about the MIC [2] of the same compound?
The MIC was 12.5 µg/mL (≈ 46.6 µM).

And the MIC [3]?
Its MIC is 50 µg/mL (≈ 186 µM).

Which MIC [1] does the source give for CC1=CC(=O)C[C@]2(C)C[C@@H](O)[C@H](C(C)(C)O)C[C@@]12OO [KANDENOL C] here?
The MIC was greater than 100 µg/mL.

And the MIC [2]?
The MIC was 12.5 µg/mL (≈ 44 µM).

And the MIC [3]?
Its MIC is greater than 100 µg/mL.
